Experimental data: ChEMBL document CHEMBL4400511, “Benzothiopyranoindole- and pyridothiopyranoindole-based antiproliferative agents targeting topoisomerases” (2019)
Calls of active or inactive are those of the source. The calls are words filed in the database; no cut-off is given here.

Assays:
[1] = system: HeLa; experiment: Growth inhibition in human HeLa cells after 72 hrs by trypan blue dye-based assay; assay type: functional
Outline: (§1)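 Three human tumour lines were used: HeLa (cervix adenocarcinoma), A-431 (epidermoid/squamous carcinoma) and MSTO-211H (biphasic mesothelioma). GI50 is the µM concentration giving 50% cell death relative to the untreated control culture. Ellipticine was run as reference.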

[2] = system: A-431; experiment: Growth inhibition in human A431 cells after 72 hrs by trypan blue dye-based assay; assay type: functional; settings: A-431, 72 h; outline: as §1
[3] = system: MSTO-211H; experiment: Growth inhibition in human MSTO-211H cells after 72 hrs by trypan blue dye-based assay; assay type: functional; outline: as §1
[4] = system: Salmon testes DNA; experiment: Binding affinity to salmon DNA at compound to DNA ratio of 0.04 by linear flow dichroism analysis; assay type: nucleic-acid assay; settings: Salmonidae
[5] = biological target: DNA topoisomerase 2-alpha (Homo sapiens) (UniProt P11388); experiment: Inhibition of recombinant human topoisomerase 2alpha assessed as decrease in relaxation of supercoiled pBR322 DNA after 60 mins by ethidium bromide staining based agarose gel electrophoresis method
Outline: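 Topo II was incubated with supercoiled pBR322 DNA, with or without compound at a series of µM concentrations. Read-out is topoisomer formation from supercoiled DNA on a gel. Reference is 10 µM m-AMSA.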

[6] = biological target: T1, DNA topoisomerase 1 (Homo sapiens) (UniProt P11387); experiment: Inhibition of recombinant human topoisomerase 1 assessed as decrease in relaxation of supercoiled pBR322 DNA after 60 mins by ethidium bromide staining based agarose gel electrophoresis method
T1 sequence (whole entry): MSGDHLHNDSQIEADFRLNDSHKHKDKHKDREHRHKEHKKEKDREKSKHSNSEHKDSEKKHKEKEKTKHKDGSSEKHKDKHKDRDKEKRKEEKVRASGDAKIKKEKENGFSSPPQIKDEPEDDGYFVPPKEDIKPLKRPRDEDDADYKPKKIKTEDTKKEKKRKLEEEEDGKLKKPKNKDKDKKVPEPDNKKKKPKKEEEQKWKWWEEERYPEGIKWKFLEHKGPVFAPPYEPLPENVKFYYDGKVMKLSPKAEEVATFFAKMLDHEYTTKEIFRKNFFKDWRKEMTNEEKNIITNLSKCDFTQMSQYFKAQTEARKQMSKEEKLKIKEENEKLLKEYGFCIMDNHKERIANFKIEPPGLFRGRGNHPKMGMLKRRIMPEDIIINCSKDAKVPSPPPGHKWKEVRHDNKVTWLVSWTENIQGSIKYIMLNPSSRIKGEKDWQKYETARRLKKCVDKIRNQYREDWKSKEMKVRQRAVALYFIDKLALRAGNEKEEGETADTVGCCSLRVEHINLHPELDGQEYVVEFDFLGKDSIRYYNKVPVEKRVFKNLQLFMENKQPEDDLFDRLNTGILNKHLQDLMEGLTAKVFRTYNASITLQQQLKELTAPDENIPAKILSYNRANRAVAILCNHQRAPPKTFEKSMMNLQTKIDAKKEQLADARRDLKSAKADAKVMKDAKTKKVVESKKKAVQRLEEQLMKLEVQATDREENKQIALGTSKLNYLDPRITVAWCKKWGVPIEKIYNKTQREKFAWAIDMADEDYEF
Outline: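 Human recombinant Topo I was incubated with supercoiled pBR322 DNA, with or without compound at a series of µM concentrations. Read-out is the number of relaxed topoisomers formed.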

[7] = biological target: DNA topoisomerase 2-alpha (Homo sapiens) (UniProt P11388); experiment: Poison activity at recombinant human topoisomerase-2 assessed as stabilization of covalent topo-2-DNA cleavage complex by measuring linear DNA formation at 10 uM using supercoiled pBR322 DNA as substrate after 60 mins by agarose gel electrophoresis method
Outline: (§2)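 Cleavable-complex assay: supercoiled pBR322 DNA was incubated with Topo II, with or without compound at a series of µM concentrations. Enzyme-mediated linear DNA marks cleavage-complex stabilisation. Reference poison is 10 µM m-AMSA.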

[8] = biological target: T1, DNA topoisomerase 1 (Homo sapiens); experiment: Poison activity at recombinant human topoisomerase-1 assessed as stabilization of covalent topo-1-DNA cleavage complex by measuring nicked DNA formation at 0.5 to 50 uM using supercoiled pBR322 DNA as substrate after 60 mins by agarose gel electrophoresis method
Outline: (§3)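 Cleavable-complex assay: supercoiled pBR322 DNA was incubated with Topo I, with or without compound at a series of µM concentrations. Nicked DNA formation marks covalent complex stabilisation. Reference is 0.5 µM camptothecin.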

[9] = system: Salmon testes DNA; experiment: Binding affinity to salmon DNA at compound to DNA ratio of 0.08 by linear flow dichroism analysis; assay type: nucleic-acid assay; settings: Salmonidae
[10] = system: Salmon testes DNA; experiment: Binding affinity to salmon DNA at compound to DNA ratio of 0.02 to 0.04 by linear flow dichroism analysis; assay type: nucleic-acid assay; settings: Salmonidae
[11] = biological target: DNA topoisomerase 2-alpha (Homo sapiens) (UniProt P11388); experiment: Poison activity at recombinant human topoisomerase-2 assessed as stabilization of covalent topo-2-DNA cleavage complex by measuring linear DNA formation up to 50 uM using supercoiled pBR322 DNA as substrate after 60 mins by agarose gel electrophoresis method; outline: as §2
[12] = biological target: T1, DNA topoisomerase 1 (Homo sapiens); experiment: Poison activity at recombinant human topoisomerase-1 assessed as stabilization of covalent topo-1-DNA cleavage complex by measuring nicked DNA formation using supercoiled pBR322 DNA as substrate after 60 mins by agarose gel electrophoresis method; outline: as §3

DNA topoisomerase 2-alpha (Homo sapiens), sequence (P11388 whole entry): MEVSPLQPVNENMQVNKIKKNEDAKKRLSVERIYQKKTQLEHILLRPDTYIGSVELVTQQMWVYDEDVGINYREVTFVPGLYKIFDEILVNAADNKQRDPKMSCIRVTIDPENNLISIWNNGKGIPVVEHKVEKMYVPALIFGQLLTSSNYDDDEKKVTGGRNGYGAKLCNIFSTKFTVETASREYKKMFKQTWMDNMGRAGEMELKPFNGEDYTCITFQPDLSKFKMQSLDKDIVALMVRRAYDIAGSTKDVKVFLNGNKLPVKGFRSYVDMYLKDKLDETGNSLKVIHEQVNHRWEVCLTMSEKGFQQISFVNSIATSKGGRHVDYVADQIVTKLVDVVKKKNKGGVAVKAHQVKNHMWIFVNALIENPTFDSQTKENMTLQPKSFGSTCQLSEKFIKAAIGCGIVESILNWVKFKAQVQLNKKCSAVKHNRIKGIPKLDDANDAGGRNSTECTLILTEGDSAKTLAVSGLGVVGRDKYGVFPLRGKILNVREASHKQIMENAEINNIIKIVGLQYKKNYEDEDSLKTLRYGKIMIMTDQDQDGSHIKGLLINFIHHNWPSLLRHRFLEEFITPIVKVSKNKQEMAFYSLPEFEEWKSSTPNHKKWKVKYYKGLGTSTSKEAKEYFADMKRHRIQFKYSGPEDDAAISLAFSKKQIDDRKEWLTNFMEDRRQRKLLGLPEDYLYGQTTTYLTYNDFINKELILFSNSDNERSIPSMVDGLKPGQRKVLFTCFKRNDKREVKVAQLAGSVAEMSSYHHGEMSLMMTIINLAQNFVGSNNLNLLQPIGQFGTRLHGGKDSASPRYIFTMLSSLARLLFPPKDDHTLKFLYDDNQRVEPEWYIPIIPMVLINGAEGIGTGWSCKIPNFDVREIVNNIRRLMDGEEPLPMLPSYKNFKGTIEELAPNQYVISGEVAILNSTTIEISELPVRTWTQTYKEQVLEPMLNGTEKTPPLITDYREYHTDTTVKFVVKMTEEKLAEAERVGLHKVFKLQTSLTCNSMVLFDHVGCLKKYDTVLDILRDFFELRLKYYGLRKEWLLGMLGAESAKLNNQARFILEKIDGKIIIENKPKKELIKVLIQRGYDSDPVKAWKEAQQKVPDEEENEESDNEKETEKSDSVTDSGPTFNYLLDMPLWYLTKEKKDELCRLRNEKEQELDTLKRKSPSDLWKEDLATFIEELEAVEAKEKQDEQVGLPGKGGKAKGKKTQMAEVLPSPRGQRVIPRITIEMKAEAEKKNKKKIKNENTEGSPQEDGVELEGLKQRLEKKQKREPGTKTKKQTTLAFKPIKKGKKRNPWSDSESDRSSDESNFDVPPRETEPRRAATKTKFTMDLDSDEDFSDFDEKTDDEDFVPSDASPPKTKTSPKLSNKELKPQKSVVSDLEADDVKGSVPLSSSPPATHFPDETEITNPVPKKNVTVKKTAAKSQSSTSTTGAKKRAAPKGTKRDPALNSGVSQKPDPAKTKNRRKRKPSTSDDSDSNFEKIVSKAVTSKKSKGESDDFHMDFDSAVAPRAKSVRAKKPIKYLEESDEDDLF

Compound: CN(C)CCn1c2ccc(Cl)cc2c2sc3ncccc3c(=O)c21
- GI50 [1]: 3020 nM
- GI50 [2]: 2000 nM
- GI50 [3]: 2360 nM
- Activity [4]: Active
- inhibition [5]: Dose-dependent effect
- inhibition [6]: Dose-dependent effect
- Activity [7]: Active
- Activity [8]: inactive

Compound: CCN(CC)CCn1c2ccc(Cl)cc2c2sc3cc(Cl)ccc3c(=O)c21
- GI50 [1]: 4310 nM
- GI50 [2]: 3290 nM
- GI50 [3]: 2990 nM
- Activity [9]: Active
- inhibition [5]: Dose-dependent effect
- inhibition [6]: Dose-dependent effect
- Activity [7]: Active
- Activity [8]: inactive

Compound: COc1ccc2c(c1)c1sc3ccccc3c(=O)c1n2CCN(C)C
- GI50 [1]: 5810 nM
- GI50 [2]: 2240 nM
- GI50 [3]: 2370 nM
- Activity [9]: Active
- inhibition [5]: Dose-dependent effect
- inhibition [6]: Dose-dependent effect
- Activity [7]: Active
- Activity [8]: inactive

Compound: CN(C)CCn1c2ccccc2c2sc3ncccc3c(=O)c21
- GI50 [1]: 1550 nM
- GI50 [2]: 540 nM
- GI50 [3]: 1080 nM
- Activity [4]: Active
- inhibition [5]: Dose-dependent effect
- inhibition [6]: Dose-dependent effect
- Activity [7]: Active
- Activity [8]: inactive

Compound: COc1ccc2c(=O)c3c(sc2c1)c1cc(OC)c(OC)cc1n3CCN(C)C
- GI50 [1]: 740 nM
- GI50 [2]: 480 nM
- GI50 [3]: 440 nM
- Activity [4]: Active
- inhibition [5]: Dose-dependent effect
- inhibition [6]: Dose-dependent effect
- Activity [7]: Active
- Activity [8]: inactive

Compound: COc1cc(NS(C)(=O)=O)ccc1Nc1c2ccccc2nc2ccccc12
- Activity [7]: Active

Compound: COc1ccc2c(c1)c1sc3ncccc3c(=O)c1n2CCN(C)C
- GI50 [1]: 2710 nM
- GI50 [2]: 1420 nM
- GI50 [3]: 750 nM
- Activity [4]: Active
- inhibition [5]: Dose-dependent effect
- inhibition [6]: Dose-dependent effect
- Activity [7]: Active
- Activity [8]: inactive

Compound: CCN(CC)CCn1c2ccc(OC)cc2c2sc3ncccc3c(=O)c21
- GI50 [1]: 2610 nM
- GI50 [2]: 1900 nM
- GI50 [3]: 700 nM
- Activity [4]: Active
- inhibition [5]: Dose-dependent effect
- inhibition [6]: Dose-dependent effect
- Activity [7]: Active
- Activity [8]: inactive

Compound: CCN(CC)CCn1c2cc(OC)c(OC)cc2c2sc3ccccc3c(=O)c21
- GI50 [1]: 1770 nM
- GI50 [2]: 1110 nM
- GI50 [3]: 700 nM
- Activity [4]: Active
- inhibition [5]: Dose-dependent effect
- inhibition [6]: Dose-dependent effect
- Activity [7]: Active
- Activity [8]: Active

Compound: CCN(CC)CCn1c2ccccc2c2sc3ncccc3c(=O)c21
- GI50 [1]: 2570 nM
- GI50 [2]: 470 nM
- GI50 [3]: 1330 nM
- Activity [4]: Active
- inhibition [5]: Dose-dependent effect
- inhibition [6]: Dose-dependent effect
- Activity [7]: Active
- Activity [8]: inactive

Compound: COc1cc2c3sc4ncccc4c(=O)c3n(CCN(C)C)c2cc1OC
- GI50 [1]: 1700 nM
- GI50 [2]: 710 nM
- GI50 [3]: 350 nM
- Activity [10]: Active
- inhibition [5]: Dose-dependent effect
- inhibition [6]: Dose-dependent effect
- Activity [11]: inactive
- Activity [12]: Dose-dependent effect
- Activity [8]: Active

Compound: CCN(CC)CCn1c2cc(OC)c(OC)cc2c2sc3cc(Cl)ccc3c(=O)c21
- GI50 [1]: 4550 nM
- GI50 [2]: 2220 nM
- GI50 [3]: 2370 nM
- Activity [4]: Active
- inhibition [5]: Dose-dependent effect
- inhibition [6]: Dose-dependent effect
- Activity [7]: Active
- Activity [8]: inactive

Compound: CCN(CC)CCn1c2ccc(Cl)cc2c2sc3ncccc3c(=O)c21
- GI50 [1]: 4200 nM
- GI50 [2]: 1790 nM
- GI50 [3]: 1420 nM
- Activity [4]: Active
- inhibition [5]: Dose-dependent effect
- inhibition [6]: Dose-dependent effect
- Activity [7]: Active
- Activity [8]: inactive

Compound: CN(C)CCn1c2ccc(Cl)cc2c2sc3cc(Cl)ccc3c(=O)c21
- GI50 [1]: 2660 nM
- GI50 [2]: 1760 nM
- GI50 [3]: 1640 nM
- Activity [9]: Active
- inhibition [5]: Dose-dependent effect
- inhibition [6]: Dose-dependent effect
- Activity [7]: Active
- Activity [8]: inactive

Compound: COc1ccc2c(c1)c1sc3cc(Cl)ccc3c(=O)c1n2CCN(C)C
- GI50 [1]: 2790 nM
- GI50 [2]: 2670 nM
- GI50 [3]: 2960 nM
- Activity [9]: Active
- inhibition [5]: Dose-dependent effect
- inhibition [6]: Dose-dependent effect
- Activity [7]: Active
- Activity [8]: inactive

Compound: CCN(CC)CCn1c2ccc(OC)cc2c2sc3cc(Cl)ccc3c(=O)c21
- GI50 [1]: 3210 nM
- GI50 [2]: 5440 nM
- GI50 [3]: 4190 nM
- Activity [9]: Active
- inhibition [5]: Dose-dependent effect
- inhibition [6]: Dose-dependent effect
- Activity [7]: Active
- Activity [8]: inactive

Compound: Cc1c2ccncc2c(C)c2c1[nH]c1ccccc12 [ELLIPTECINE]
- GI50 [1]: 470 nM
- GI50 [2]: 650 nM
- GI50 [3]: 770 nM
- Activity [10]: Active

Compound: CCN(CC)CCn1c2cc(OC)c(OC)cc2c2sc3cc(OC)ccc3c(=O)c21
- GI50 [1]: 1750 nM
- GI50 [2]: 670 nM
- GI50 [3]: 360 nM
- Activity [4]: Active
- inhibition [5]: Dose-dependent effect
- inhibition [6]: Dose-dependent effect
- Activity [7]: Active
- Activity [8]: inactive

Compound: CCN(CC)CCn1c2cc(OC)c(OC)cc2c2sc3ncccc3c(=O)c21
- GI50 [1]: 6930 nM
- GI50 [2]: 2670 nM
- GI50 [3]: 620 nM
- Activity [4]: Active
- inhibition [5]: Dose-dependent effect
- inhibition [6]: Dose-dependent effect
- Activity [7]: Active
- Activity [8]: Active

Compound: CCN(CC)CCn1c2ccc(OC)cc2c2sc3ccccc3c(=O)c21
- GI50 [1]: 2790 nM
- GI50 [2]: 2080 nM
- GI50 [3]: 1610 nM
- Activity [9]: Active
- inhibition [5]: Dose-dependent effect
- inhibition [6]: Dose-dependent effect
- Activity [7]: Active
- Activity [8]: inactive

Compound: COc1cc2c3sc4cc(Cl)ccc4c(=O)c3n(CCN(C)C)c2cc1OC
- GI50 [1]: 3540 nM
- GI50 [2]: 3190 nM
- GI50 [3]: 1820 nM
- Activity [4]: Active
- inhibition [5]: Dose-dependent effect
- inhibition [6]: Dose-dependent effect
- Activity [7]: Active
- Activity [8]: inactive
